The source made the active and inactive calls. The calls are words filed in the database; no cut-off is given here.
Columns and labels:
[1] = Inhibition of human MSC senescence assessed as appearance of senescence-associated beta-galactosidase positive cells at 50 uM after 48 hrs by optic microscopy relative to control; format: functional; design: scale not given: the % may be the effect or the level left
Summary of the method: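 Primary human MSC cultured 30 days (ninth passage), 3 × 10^5 cells/well, treated at 50 μM for 48 h. Cells fixed in 2% formaldehyde/0.2% glutaraldehyde, then stained overnight at 37 °C in pH 6 citrate/phosphate buffer with ferro/ferricyanide and 1 mg/mL X-Gal. Blue cells counted as % of total, with the control set as 100%.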

C2C12 [2] = test: Increase in mitochondrial function in mouse C2C12 cells assessed as enhancement of mitochondrial density at 50 uM after 16 hrs by green FM dye straining-based fluorescence assay; format: functional, cell-based
Summary of the method: (§1)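 C2C12 myoblasts (3000 cells/well) treated for 16 h (overnight), with DMSO as control. Cells then stained with MitoTracker Green FM (200 nM) and fluorescence intensity read after subtracting background from unstained wells.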

[3] = target: T1, NAD-dependent protein deacetylase sirtuin-2 (Homo sapiens) (UniProt Q8IXJ6); test: Activation of human SIRT2 expressed in Escherichia coli after 1 hr by fluorescent biochemical assay
T1 sequence (whole entry): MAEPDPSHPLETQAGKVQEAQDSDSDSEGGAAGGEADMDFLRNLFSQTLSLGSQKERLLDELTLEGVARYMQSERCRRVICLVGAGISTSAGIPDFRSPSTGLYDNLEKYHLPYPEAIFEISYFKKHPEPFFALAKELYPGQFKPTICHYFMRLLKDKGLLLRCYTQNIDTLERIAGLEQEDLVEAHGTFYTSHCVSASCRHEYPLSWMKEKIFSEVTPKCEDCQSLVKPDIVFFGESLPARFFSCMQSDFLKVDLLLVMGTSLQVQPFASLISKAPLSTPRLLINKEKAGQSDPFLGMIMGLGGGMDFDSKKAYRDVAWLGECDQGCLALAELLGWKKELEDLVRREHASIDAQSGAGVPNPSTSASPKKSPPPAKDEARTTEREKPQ
Summary of the method: (§2)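 Fluor de Lys two-step assay with human SIRT1 (full length, 747 aa), SIRT2 (389 aa) or SIRT3 catalytic fragment ([…]), all expressed in E. coli. Enzyme was set at 1 U/well for SIRT1 and 5 U/well for SIRT2/SIRT3. Developer was then added for 15 min at 37 °C. Read at ex 355/em 460 nm, triplicates, background-subtracted, with autofluorescence controls for activators.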

[4] = target: T2, Peroxisome proliferator-activated receptor gamma coactivator 1-alpha (Homo sapiens) (UniProt Q9UBK2); test: Stimulation of PGC1-alpha-mediated transcriptional activity of mTFA promoter in mouse C2C12 cells expressing NRF1 site after 16 hrs by luciferase reporter gene assay; format: cell-based
T2 sequence (whole entry): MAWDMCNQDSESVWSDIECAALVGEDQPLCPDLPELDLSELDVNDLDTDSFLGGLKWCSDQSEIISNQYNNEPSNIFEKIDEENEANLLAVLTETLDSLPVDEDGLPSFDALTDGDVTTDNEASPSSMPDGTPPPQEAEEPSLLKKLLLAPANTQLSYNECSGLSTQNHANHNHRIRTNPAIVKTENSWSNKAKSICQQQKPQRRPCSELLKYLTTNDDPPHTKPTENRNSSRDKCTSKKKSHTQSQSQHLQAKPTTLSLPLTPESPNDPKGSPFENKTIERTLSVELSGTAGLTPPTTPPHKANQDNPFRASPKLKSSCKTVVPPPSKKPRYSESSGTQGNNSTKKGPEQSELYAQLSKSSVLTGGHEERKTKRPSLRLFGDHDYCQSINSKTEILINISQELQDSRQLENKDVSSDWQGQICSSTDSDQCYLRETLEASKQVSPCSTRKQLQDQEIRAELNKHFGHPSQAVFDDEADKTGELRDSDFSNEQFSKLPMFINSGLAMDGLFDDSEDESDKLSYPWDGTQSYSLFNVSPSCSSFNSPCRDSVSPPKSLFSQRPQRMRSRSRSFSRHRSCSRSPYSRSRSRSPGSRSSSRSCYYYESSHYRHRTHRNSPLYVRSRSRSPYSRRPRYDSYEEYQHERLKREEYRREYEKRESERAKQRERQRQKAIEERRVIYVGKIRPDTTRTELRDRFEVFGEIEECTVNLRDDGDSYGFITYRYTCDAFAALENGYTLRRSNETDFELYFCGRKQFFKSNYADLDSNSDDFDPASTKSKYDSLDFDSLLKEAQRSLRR
Summary of the method: (§3)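 C2C12 myoblasts in DMEM with 10% heat-inactivated FCS were reverse-transfected (Lipofectamine) with a luciferase reporter carrying either the wild-type mTFA promoter or a mutant lacking the NRF1 site. Cells plated at 3000/well and treated for 16 h (overnight). Luciferase activity compared with DMSO-treated cells by Student's t-test.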

C2C12 [5] = test: Stimulation of transcriptional activity of mTFA promoter in mouse C2C12 cells after 16 hrs by luciferase reporter gene assay; format: functional, cell-based; summary of the method: as §3
C2C12 [6] = test: Increase in mitochondrial function in mouse C2C12 cells assessed as enhancement of mitochondrial density at 10 to 50 uM after 16 hrs by green FM dye straining-based fluorescence assay; format: functional, cell-based; summary of the method: as §1
[7] = target: T3, NAD-dependent protein deacetylase sirtuin-1 (Homo sapiens) (UniProt Q96EB6); test: Activation of human SIRT1 expressed in Escherichia coli after 1 hr by fluorescent biochemical assay; summary of the method: as §2
T3 sequence (whole entry): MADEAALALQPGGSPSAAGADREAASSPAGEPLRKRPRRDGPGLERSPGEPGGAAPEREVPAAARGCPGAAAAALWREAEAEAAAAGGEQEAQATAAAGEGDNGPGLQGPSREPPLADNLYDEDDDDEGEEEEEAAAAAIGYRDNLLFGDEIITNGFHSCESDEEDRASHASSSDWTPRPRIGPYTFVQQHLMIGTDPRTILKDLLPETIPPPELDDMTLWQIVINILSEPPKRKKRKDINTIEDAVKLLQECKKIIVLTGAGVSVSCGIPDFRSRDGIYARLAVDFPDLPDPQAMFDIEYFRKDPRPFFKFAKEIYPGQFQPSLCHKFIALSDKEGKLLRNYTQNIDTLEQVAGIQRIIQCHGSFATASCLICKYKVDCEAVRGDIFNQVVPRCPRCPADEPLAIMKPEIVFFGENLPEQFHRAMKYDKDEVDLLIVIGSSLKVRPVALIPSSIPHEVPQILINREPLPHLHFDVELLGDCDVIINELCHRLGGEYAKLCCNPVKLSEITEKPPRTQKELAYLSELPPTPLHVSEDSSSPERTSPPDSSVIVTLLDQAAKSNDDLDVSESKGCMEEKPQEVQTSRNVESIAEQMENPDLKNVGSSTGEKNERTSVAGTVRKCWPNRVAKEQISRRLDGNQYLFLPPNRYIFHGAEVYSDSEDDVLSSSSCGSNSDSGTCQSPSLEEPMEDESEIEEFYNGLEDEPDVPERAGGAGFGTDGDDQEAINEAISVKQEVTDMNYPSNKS

[8] = target: T4, NAD-dependent protein deacetylase sirtuin-3, mitochondrial (Homo sapiens) (UniProt Q9NTG7); test: Inhibition of human SIRT3 expressed in Escherichia coli at 50 uM after 1 hr by fluorescent biochemical assay; summary of the method: as §2
T4 sequence (whole entry): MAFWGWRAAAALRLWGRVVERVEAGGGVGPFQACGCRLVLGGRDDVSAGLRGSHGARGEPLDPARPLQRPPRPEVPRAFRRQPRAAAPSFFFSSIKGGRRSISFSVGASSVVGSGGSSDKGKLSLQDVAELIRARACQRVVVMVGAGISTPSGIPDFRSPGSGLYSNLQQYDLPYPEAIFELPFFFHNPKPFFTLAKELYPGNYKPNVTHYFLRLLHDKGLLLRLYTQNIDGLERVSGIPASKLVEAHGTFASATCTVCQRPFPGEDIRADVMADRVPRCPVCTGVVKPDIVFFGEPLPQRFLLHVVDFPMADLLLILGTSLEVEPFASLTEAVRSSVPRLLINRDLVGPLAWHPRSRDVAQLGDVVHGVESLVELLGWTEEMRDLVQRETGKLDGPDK

U937 (Homo sapiens) = test: Induction of granulocyte differentiation in human U937 cells assessed as increase in phycoerythrine-conjugated CD11c expression at 50 uM after 30 hrs by propidium iodide staining-based FACS analysis
U-937 [9] = test: Cell cycle arrest in human U937 cells assessed as accumulation at G1/S phase at 50 uM after 30 hrs by FACS analysis; format: functional, cell-based
Summary of the method: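 U937 cells given 50 μM for 30 h. 2.5 × 10^5 cells lysed in hypotonic buffer (0.1% Triton X-100, 0.1% sodium citrate, 50 μg/mL PI, RNase A) for 30 min in the dark, then DNA content measured by flow cytometry. Done in triplicate.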

MCF7 [10] = test: Induction of apoptosis in human MCF7 cells assessed as caspase 3/7 activity at 50 uM after 30 hrs by FACS analysis; format: functional, cell-based
[11] = target: T4, NAD-dependent protein deacetylase sirtuin-3, mitochondrial (Homo sapiens); test: Activation of human SIRT3 expressed in Escherichia coli after 1 hr by fluorescent biochemical assay; summary of the method: as §2
MCF7 [12] = test: Cell cycle arrest in human MCF7 cells assessed as accumulation at G1/S phase at 50 uM after 30 hrs by FACS analysis; format: functional, cell-based
[13] = target: T3, NAD-dependent protein deacetylase sirtuin-1 (Homo sapiens); test: Inhibition of human SIRT1 expressed in Escherichia coli at 50 uM after 1 hr by fluorescent biochemical assay; summary of the method: as §2
[14] = target: T1, NAD-dependent protein deacetylase sirtuin-2 (Homo sapiens); test: Inhibition of human SIRT2 expressed in Escherichia coli at 50 uM after 1 hr by fluorescent biochemical assay; summary of the method: as §2
[15] = target: T1, NAD-dependent protein deacetylase sirtuin-2 (Homo sapiens); test: Activation of human SIRT2 expressed in Escherichia coli at 1 to 50 uM after 1 hr by fluorescent biochemical assay; summary of the method: as §2
U-937 [16] = test: Induction of apoptosis in human U937 cells assessed as caspase 3/7 activity at 50 uM after 30 hrs by FACS analysis; format: functional
Summary of the method: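 U937 cells given 50 μM for 30 h. Apoptosis measured as caspase 3-7 activity by FACS.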

MCF7 [17] = test: Induction of granulocyte differentiation in human MCF7 cells assessed as increase in phycoerythrine-conjugated CD11c expression at 50 uM after 30 hrs by propidium iodide staining-based FACS analysis; format: functional, cell-based
U-937 [18] = test: Induction of granulocyte differentiation in human U937 cells assessed as increase in phycoerythrine-conjugated CD11c expression at 50 uM after 30 hrs by propidium iodide staining-based FACS analysis; format: functional
Summary of the method: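 U937 cells given 50 μM for 30 h, then stained with CD11c-PE (or PE-mouse IgG1 control) for 30 min at 4 °C in the dark. Cells were resuspended in PBS with PI (0.25 μg/mL) and analyzed by FACS, with PI-positive cells excluded. Readout: CD11c+/PI− cells.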

SMILES	Activity [1]	Activity [7]	Activity [8]	Activity (U937 (Homo sapiens))	Activity (U-937 [9])	Activity (MCF7 [10])	EC150 [11]	Activity (MCF7 [12])	inhibition [13]	inhibition [14]	Activity (U-937 [16])	also measured
Oc1ccc(/C=C/c2cc(O)cc(O)c2)cc1 [RESVERATROL]	50%	–	–	–	–	–	–	–	–	–	–	Activity (C2C12 [2]): Active
CCOC(=O)C1=CN(Cc2ccccc2)C=C(C(=O)OCC)C1c1ccccc1	–	Dose-dependent effect	inactive	inactive	Active	inactive	50 µM	inactive	inactive	inactive	–	EC150 [3]: 25 µM; Activity [4]: Dose-dependent effect; Activity (C2C12 [5]): inactive; Activity (C2C12 [6]): Active; EC150 [7]: 1 µM
NC(=O)C1=CN(Cc2ccccc2)C=C(C(N)=O)C1c1ccccc1	65%	Dose-dependent effect	inactive	inactive	Active	inactive	> 50 µM	inactive	inactive	inactive	–	Activity [15]: inactive
O=C(O)C1=CN(c2ccccc2)C=C(C(=O)O)C1c1ccccc1	–	–	–	–	–	–	–	–	86.6%	–	–	–
NC(=O)C1=CN(c2ccccc2)C=C(C(N)=O)C1c1ccccc1	–	–	–	–	–	–	–	–	89.1%	–	–	–
CCOC(=O)C1=CN(C2CC2)C=C(C(=O)OCC)C1c1ccccc1	–	–	–	inactive	–	inactive	–	inactive	–	53.7%	3%	–
CCOC(=O)C1=CN(c2ccccc2)C=C(C(=O)OCC)C1c1ccccc1	–	–	–	inactive	–	inactive	–	inactive	63.6%	51.3%	3%	–
CCOC(=O)C1=CN(CCc2ccccc2)C=C(C(=O)OCC)C1c1ccccc1	–	–	–	–	–	inactive	–	inactive	76.6%	49.6%	3%	Activity (MCF7 [17]): inactive; Activity (U-937 [18]): 12.3%
O=C(O)C1=CN(Cc2ccccc2)C=C(C(=O)O)C1c1ccccc1	70%	Dose-dependent effect	inactive	inactive	Active	inactive	50 µM	inactive	inactive	inactive	–	EC150 [3]: 15 µM; EC150 [7]: 1 µM

Reference: ChEMBL document CHEMBL1154783, “Study of 1,4-dihydropyridine structural scaffold: discovery of novel sirtuin activators and inhibitors” (2009)
